Rows were chosen to be rich in hits. Some 2.9% of all compounds tested hit in one or more screens of this group.
SENP8 block-1: SENP8 protease inhibitors, primary screen, biochemical, luminescence; Sentrin-specific protease 8 (Homo sapiens), Q96LD8; purified SENP8, Z-RLRGG-aminoluciferin cleavage; inhibition, % at 10 µM; hit rate 1.2% among 330,000; AID 2540, 2010; in the data active = inhibition above about 50%
SENP8 block-2: human SENP8 protease inhibitors, primary screen, biochemical, fluorescence, Nedd8 protein substrate, uHTS. Sentrin-specific protease 8 (Homo sapiens), Q96LD8. recombinant SENP8. inhibition, % at 20 µM. hit rate 0.64% among 360,000. AID 602440, 2012; in the data active = inhibition mostly above about 40%, no sharp cut-off; inactive = mostly below about 27%
Apaf1 inhib: inhibitors of human Apaf-1 apoptosome, primary screen, biochemical, DEVD-Rh110 fluorescence, uHTS. hit rate 0.71% among 330,000. inhibition, % at 20 µM. reconstituted apoptosome caspase-3 activity. Apoptotic protease-activating factor 1 (Homo sapiens), O14727. AID 489030, 2010; active = inhibition of at least 40% at 20 µM
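System – cell-free apoptosome with Apaf-1, procaspase-3 and caspase-9 · Buffer or medium – pH 7.5 Hepes buffer with CHAPS, BSA, DTT · Also added – cytochrome c with DEVD-Rh110 · Times – 30 min compound preincubation, 50 min activation, room temperature · Technique – Rh110 fluorescence intensity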
SENP7 inh: SENP7 protease inhibitors, primary screen, biochemical, luminescence, uHTS; inhibition, % at 5 µM; hit rate 1.5% among 330,000; AID 434973, 2010; recombinant SENP7, Z-RLRGG-aminoluciferin luminescence, 40 min;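 active = inhibition above about 50% at the single test dose, limit read from the data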
Target sequence (Q9BQF6 706-1050 limits assumed): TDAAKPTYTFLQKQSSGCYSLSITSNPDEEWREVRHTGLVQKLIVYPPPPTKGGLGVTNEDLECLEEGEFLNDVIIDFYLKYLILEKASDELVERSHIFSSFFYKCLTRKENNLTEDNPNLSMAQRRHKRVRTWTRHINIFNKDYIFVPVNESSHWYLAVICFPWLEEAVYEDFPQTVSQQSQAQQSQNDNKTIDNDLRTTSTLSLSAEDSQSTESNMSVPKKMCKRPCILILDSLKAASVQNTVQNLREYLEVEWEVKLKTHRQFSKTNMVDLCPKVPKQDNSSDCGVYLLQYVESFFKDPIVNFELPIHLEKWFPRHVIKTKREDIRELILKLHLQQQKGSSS
SENP1 inh: human SENP1 catalytic domain inhibitors, primary screen, biochemical, FRET, uHTS | AID 624204, 2012 | inhibition, % at 10 µM | hit rate 0.21% among 360,000 | Sentrin-specific protease 1 (Homo sapiens), Q9P0U3 | recombinant SENP1 catalytic domain, CyPet-SUMO1-YPet FRET cleavage;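 active = inhibition at least 30% at 10 µM, raw YFP signal under a set limit, fluorescence ratio 0.5 to 1.5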
Target sequence (Q9P0U3 419-644 limits assumed): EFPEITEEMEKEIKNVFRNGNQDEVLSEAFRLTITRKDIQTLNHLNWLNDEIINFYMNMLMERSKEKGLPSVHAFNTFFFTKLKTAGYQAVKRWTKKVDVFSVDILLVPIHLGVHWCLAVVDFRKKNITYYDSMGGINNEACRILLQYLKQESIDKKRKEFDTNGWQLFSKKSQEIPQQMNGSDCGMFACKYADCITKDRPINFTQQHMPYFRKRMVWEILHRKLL
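Test system: hSENP1 catalytic domain, recombinant; Amount: 20 pM final SENP1 enzyme; Medium: Tris pH 8 buffer plus EDTA, NaCl, BME, BSA, NP40, catalase; Schedule: 50 min enzyme reaction, room temperature, light-protected; Technique: FRET fluorescence in CFP and YFP emission channels; Controls: no-enzyme wells low, DMSO-plus-enzyme wells high control.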
SENP6 inh: SENP6 protease inhibitors, primary screen, biochemical, luminescence, uHTS | Sentrin-specific protease 6 (Homo sapiens), Q9GZR1 | Recombinant SENP6 catalytic domain, aminoluciferin luminescence | inhibition, % at 10 µM | hit rate 1.8% among 330,000;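 active = inhibition above about 50% at the single tested dose, limit read from the data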
SENP1 conf: human SENP1 catalytic domain inhibitors, confirmation, biochemical, FRET endpoint, single concentration; shares compounds with SENP1 inh; recombinant SENP1, CyPet-SUMO1-YPet FRET cleavage; inhibition, % at 10 µM; hit rate 34% among 520; in the data active = inhibition mostly above about 35%, no sharp cut-off; inactive = mostly below about 32%
SENP1 kinetic: human SENP1 catalytic domain inhibitors, confirmation, biochemical, kinetic FRET, single concentration. AID 651690, 2012. hit rate 26% among 520. shares compounds with SENP1 inh. recombinant SENP1, CyPet-SUMO1-YPet FRET kinetic cleavage. inhibition, % at 10 µM; in the data active = inhibition mostly above about 32%, no sharp cut-off; inactive = mostly below about 29%
Each line names hits and unclear results; the compound was inactive in the other large screens (follow-up assays come after a bar, where shown).

CN(C)C(=O)CCc1ccc2c3c([nH]c2c1)[C@]1(CCc2ccccc2)[C@@H](C(=O)N2CCCCC2)C[C@H](CC(=O)NCCCn2ccnc2)C(=O)N1CC3	none (no result: SENP8 block-1, SENP6 inh)
COc1ccc(CNC(=O)COC(=O)c2ccc3ccccc3n2)cc1	SENP1 inh 37.6 | SENP1 conf inactive | SENP1 kinetic inactive
Nc1cc2c([N+](=O)[O-])cccc2o1	SENP1 inh 63.0 | SENP1 conf inactive | SENP1 kinetic inactive
Cc1cc(O)ccc1N1C(=O)c2cccc3cc([N+](=O)[O-])cc(c23)C1=O	SENP1 inh 35.7 | SENP1 conf inactive | SENP1 kinetic inactive
CCOC(=O)C(C)Sc1nnc(Cc2cc(=O)[nH]c(=O)[nH]2)n1-c1ccc(Cl)cc1 (stereo unspecified)	SENP1 inh 64.2 | SENP1 conf inactive | SENP1 kinetic inactive
COc1ccc2cc(C3=CC(=O)CC(C)(C)C3=O)ccc2c1	SENP1 inh 32.1 (no result: SENP8 block-1, Apaf1 inhib, SENP7 inh, SENP6 inh) | SENP1 conf inactive | SENP1 kinetic inactive
Fc1ccccc1CSc1nnc(-c2cccnc2)o1	none
COc1cc(OC)c(C(=O)O/N=C(\N)c2cccc(C)c2)cc1OC	none
CCCN(C(=O)CSc1nnc(-c2ccc3c(c2)OCO3)o1)C1CCS(=O)(=O)C1 (stereo unspecified)	none (no result: SENP8 block-1, Apaf1 inhib, SENP7 inh, SENP6 inh)
O=C1c2cccc3cc([N+](=O)[O-])cc(c23)C(=O)N1c1ccccc1O	SENP1 inh 39.8 | SENP1 conf inactive | SENP1 kinetic inactive
O=C(COC(=O)c1ccncc1)Nc1cccc2ccccc12	none
CO[C@H]1CN(C)C(=O)c2ccc(NC(=O)NC(C)C)cc2OC[C@H](C)NC[C@H]1C	none (no result: SENP8 block-1, Apaf1 inhib, SENP7 inh, SENP6 inh)
Cc1nc2ccc(S(=O)(=O)N(C)CC(=O)NCc3ccc(N(C)C)cc3)cc2s1	SENP1 inh 56.5 | SENP1 conf inactive | SENP1 kinetic inactive
Oc1ccc(Cl)cc1C1=Nc2ccccc2N=C(c2ccco2)C1	SENP1 inh 67.4 | SENP1 conf 63.8 | SENP1 kinetic 52.2
Cc1cccc(C(=O)Nc2nnc(SCC(=O)Nc3ccc4c(c3)oc3ccccc34)s2)c1	none
Cc1c(/C=N/Nc2ccc([N+](=O)[O-])cn2)c2ccccc2n1Cc1ccccc1	SENP1 inh 63.3 | SENP1 conf inactive | SENP1 kinetic inactive
CSc1ccc(Cl)c(C(=O)Nc2ccc(Cl)cn2)c1	none
Cc1noc(NS(=O)(=O)c2ccc(N/C=C\C(=O)c3ccc(Br)cc3)cc2)c1C	none
CC1CCN(S(=O)(=O)c2cc(C(=O)Nc3ccccn3)ccc2Br)CC1	none
O=C(NC(Cc1ccccc1)C(=O)O)/C(=C\c1ccc([N+](=O)[O-])cc1)NC(=O)c1ccco1 (stereo unspecified)	SENP1 inh 32.8 | SENP1 conf inactive | SENP1 kinetic inactive
Fc1ccc(C2Nc3cccc4cccc(c34)N2)cc1	none
Fc1ccc(C2=CC(c3cccs3)n3nnnc3N2)cc1 (stereo unspecified)	SENP1 inh 33.4 | SENP1 conf inactive | SENP1 kinetic inactive
Nc1[nH]c(C(=O)c2ccccc2)c(-c2ccc(Cl)cc2Cl)c1C(=O)c1ccc(Br)cc1	none (no result: SENP8 block-1, Apaf1 inhib, SENP7 inh, SENP6 inh)
COc1ccc(-c2ccccc2C2=CC(=O)CC(C)(C)C2=O)cc1	SENP1 inh 32.8 (no result: SENP8 block-1, Apaf1 inhib, SENP7 inh, SENP6 inh) | SENP1 conf inactive | SENP1 kinetic inactive
CCOC(=O)[C@H]1[C@H]2COc3ccc(Br)cc3[C@H]2N2C(=O)CN(Cc3ccc(C)cc3)C(=O)[C@@]12C	none (no result: SENP8 block-1, Apaf1 inhib, SENP7 inh, SENP6 inh)
O=C(/C=C/Nc1ccc([N+](=O)[O-])cc1)c1ccc(Br)cc1	none
Cc1ccc(NC(=O)[C@@H]2CCCN2S(=O)(=O)c2ccc(Cl)cc2)cc1	none
CN1CCN(C2=Nc3c(Cl)cc(Cl)c4cccc2c34)CC1	SENP1 inh 82.2 | SENP1 conf 101.0 | SENP1 kinetic 56.7
c1ccc(CN2CCN(C3=Nc4cccc5cccc3c45)CC2)cc1	SENP1 inh 82.5 | SENP1 conf 89.3 | SENP1 kinetic 53.1
Cc1ccc(C)c(NC(=O)COC(=O)c2ccc3ccccc3n2)c1	SENP1 inh 38.4 | SENP1 conf inactive | SENP1 kinetic inactive
CC(CNC(=O)[C@@H](Cc1ccccc1)NC(=O)CC[C@H]1O[C@@H](n2ccc(=O)[nH]c2=O)[C@H](O)[C@@H]1O)c1ccccc1 (stereo partly specified)	none (no result: SENP8 block-1, Apaf1 inhib, SENP7 inh, SENP6 inh)
CC(C(=O)c1ccc(Br)cc1)[n+]1cccc2ccccc21 (stereo unspecified)	SENP1 inh 51.9 | SENP1 conf inactive | SENP1 kinetic inactive
CC1(C)CC(=O)C2=C(C1)Nc1ccccc1S2	SENP1 inh 46.0 | SENP1 conf 29.3 | SENP1 kinetic inactive
O=C(CCc1nnc(-c2ccccc2)o1)NCC1CCN(C2CCCC2)CC1	SENP1 inh 50.2 | SENP1 conf inactive | SENP1 kinetic inactive
COc1cccc(-c2nc(SC)nc3sc(C(=O)NC(C)(C)C)c(N)c23)c1	SENP1 inh 37.4 | SENP1 conf 47.9 | SENP1 kinetic 37.2
CC(NS(=O)(=O)c1cccc(C(=O)N(C)Cc2ccc(N3CCOCC3)cc2)c1)c1ccccc1 (stereo unspecified)	none (no result: SENP8 block-1, Apaf1 inhib, SENP7 inh, SENP6 inh)
O=C(O)c1cccc(NS(=O)(=O)c2ccc3c(c2)C(=O)c2ccccc2C3=O)c1	none
CCOC(=O)N1CCN(S(=O)(=O)c2ccc(C(=O)NNc3nc4c(C)cccc4s3)cc2)CC1	SENP1 inh 35.3 | SENP1 conf inactive | SENP1 kinetic 41.8
CC1(C)CC(=O)C(N=Nc2ccc(-c3ccccc3)cc2)=C(O)C1	SENP1 inh 62.7 | SENP1 conf inactive | SENP1 kinetic inactive
COc1cc(O)cc(O)c1C(=O)/C=C/c1ccccc1	none
CCOC(=O)c1cccc(NC(=O)c2cccs2)c1	none
O=C1NC(=S)SC1=Cc1cc(Br)ccc1O	SENP1 inh 32.1 (no result: SENP8 block-1, Apaf1 inhib, SENP7 inh, SENP6 inh) | SENP1 conf 96.0 | SENP1 kinetic 52.1
CNc1c(NS(=O)(=O)c2cc(Cl)ccc2OC)c(=O)oc2ccccc12	none
CCOC(=O)/C(C#N)=C/c1cc2ccccc2nc1N1CCOCC1	SENP1 inh 67.1 | SENP1 conf inactive | SENP1 kinetic inactive

High-throughput results from PubChem.
